# High-throughput results: PubChem BioAssay, Johns Hopkins Ion Channel Center
# Sampled rows, rich in hits. Any-hit rate of the full collection: about 2.9%.
# TRPC4 PAM: allosterically enhances the mouse TRPC4 cation channel | Q9QUQ5 | HEK293 TRPC4beta/mu-opioid, DAMGO EC20, Fluo-4 Ca2+ flux; hits give high values | B-score at 10 µM | 310,000 compounds, 0.42% hits | AID 2227;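 active = B-score of calcium response area above 5 SD of library B-scores, with initial fluorescence ratio within 5 SD of library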;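 note: B-score of integrated fluorescence ratio over time as area under calcium response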
# TRPC4 act: opens the mouse TRPC4 cation channel | B-score at 10 µM | 310,000 compounds, 0.49% hits | AID 2237 | Q9QUQ5 | HEK293 TRPC4beta/mu-opioid, Fluo4 calcium fluorescence; hits give high values;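 active = B-score above 5 SD of library B-scores, and initial fluorescence ratio not above library mean plus 5 SD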;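 note: positive B-score marks a calcium rise read as TRPC4 activation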
#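 Assay system – TRPC4beta and mu-opioid receptor HEK293 stable cells · Measured by – Fluo4 fluorescence, kinetic · Schedule – dye loading 45 min room temperature, 110 s kinetic read · Read-out – B-scored integrated calcium fluorescence ratio · Controls – buffer and maximal DAMGO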
# TRPC4 block: TRPC4 (mouse) channel inhibition. AID 2247. HEK293 TRPC4beta/mu-opioid, DAMGO-evoked Fluo4 calcium flux; hits give low values. 300,000 compounds, 0.39% hits. B-score at 10 µM. Q9QUQ5;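 active = B-score over 3 SD under the library average, no early fluorescence shift, positive overall ratio signal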
#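 Material: HEK293 cells with stable TRPC4beta plus mu-opioid receptor expression; probe or stimulus: DAMGO in two steps, submaximal then maximal; technique: Fluo4 calcium fluorescence by kinetic imaging, 5 s 1 Hz baseline; measure: integrated fluorescence ratio relative to baseline, converted to per-well B score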
# Kir21 inh: Kir2.1 (mouse) channel inhibition. P35561. HEK293-Kir2.1, FluxOR thallium flux fluorescence; hits give low values. B-score at 10 µM. 310,000 compounds, 0.85% hits. AID 1672;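 active = fluorescence ratio B-score at or below minus 3 SD of library scores, with starting-brightness B-score within 2 SD, cut at about -4.2 in these data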;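 note: channel flux triggered by added potassium and thallium sulfate stimulus; B-score of peak minus minimum fluorescence over baseline after thallium stimulus; more negative B-score means stronger Kir2.1 block with less thallium influx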
# Target sequence (P35561 whole entry, looked up): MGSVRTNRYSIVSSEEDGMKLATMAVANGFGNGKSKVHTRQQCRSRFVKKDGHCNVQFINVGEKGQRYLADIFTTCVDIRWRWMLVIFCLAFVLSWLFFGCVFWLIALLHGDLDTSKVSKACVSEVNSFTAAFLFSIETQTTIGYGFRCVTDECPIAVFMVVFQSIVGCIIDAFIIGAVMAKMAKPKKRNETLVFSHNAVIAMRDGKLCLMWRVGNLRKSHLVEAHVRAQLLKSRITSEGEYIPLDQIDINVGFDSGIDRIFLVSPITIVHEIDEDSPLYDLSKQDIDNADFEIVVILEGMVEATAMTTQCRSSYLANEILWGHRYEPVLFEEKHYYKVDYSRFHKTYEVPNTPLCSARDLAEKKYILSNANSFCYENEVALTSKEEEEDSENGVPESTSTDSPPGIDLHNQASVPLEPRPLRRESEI
# TRPC6 inh: mouse TRPC6 channel inhibition; B-score at 10 µM; AID 2553; HEK293-TRPC6, membrane potential dye, ACh-evoked depolarization; hits give low values; Q61143; 310,000 compounds, 1.1% hits;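 active = B-score under library mean minus 3 SD, initial fluorescence not abnormally high, positive integrated signal ratio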;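 note: B-score derived from integrated fluorescence ratio over the kinetic read; more negative B-score means stronger inhibition of depolarization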
# TRPC6 activator: activates the mouse TRPC6 cation channel; Q61143; HEK293-TRPC6 membrane potential dye fluorescence; hits give high values; B-score at 10 µM; 310,000 compounds, 0.13% hits; AID 2550;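 active = B-score of the integrated fluorescence ratio above library mean plus 3 SD, and starting fluorescence ratio within library mean plus 5 SD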;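 note: higher score means more depolarization so channel activation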
# TRPC4 spec 2: second check of whether TRPC6 inhibitors also affect mouse TRPC4; shares compounds with TRPC6 inh; HEK293 TRPC4/MOR, membrane potential dye fluorescence; channel activated by saturating DAMGO dose; inhibition, % at 10 µM; 920 compounds, 42% hits;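 active = compounds whose fluorescence signal differed from control wells by over 3 SD, either direction, in both duplicate plates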
# TRPC4 spec: selectivity of TRPC6 inhibitors: effect on mouse TRPC4. activity change, negative = inhibition, % at 10 µM. HEK293 TRPC4/mu-opioid, membrane potential fluorescence. 920 compounds, 61% hits. shares compounds with TRPC6 inh;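 active = rise or fall in signal beyond 3 SD of buffer-only wells in both replicate plates, either sign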;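 note: integrated kinetic ratio of fluorescence range over baseline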
# HEK293 MPD ctr 2-1: parental HEK293 nonspecific activity of TRPC6 inhibitors, second screen. shares compounds with TRPC6 inh. parental HEK293 membrane potential dye fluorescence; maximal acetylcholine challenge after compound addition. signal change vs control, % at 10 µM. 920 compounds, 31% hits;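 active = membrane potential signal moving either way by over 3 SD of the maximum-effect control, in both duplicate plates, meaning non-specific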
# HEK293 MPD ctr-1: counter-screen for TRPC6 inhibitors: effect in parental HEK293 cells; parental HEK293 membrane potential dye fluorescence; membrane potential signal change, % at 10 µM; AID 2780; shares compounds with TRPC6 inh; 920 compounds, 60% hits;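 active = membrane potential signal shifting up or down by more than 3 SD of buffer-only wells, on both duplicate plates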
# HEK293 MPD ctr-2: parental HEK293 nonspecific activity of TRPC6 modulators; shares compounds with TRPC6 inh; membrane potential signal change, % at 10 µM; AID 488924; 2,400 compounds, 51% hits; membrane potential dye fluorescence;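 active = membrane potential signal moves up or down beyond 5 SD from buffer-only wells, on both duplicate plates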
# HEK293 MPD ctr 2-2: second counter-screen for TRPC6 modulators: effect in parental HEK293 cells | shares compounds with TRPC6 inh | membrane potential dye fluorescence; after compound, maximal acetylcholine stimulation | inhibition, % at 10 µM | 2,400 compounds, 14% hits | AID 488926;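 active = membrane potential signal drops by more than 5 SD from the mean control signal, in both duplicate plates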;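 note: plate controls were acetylcholine ECmax control wells for no effect and buffer only wells for full effect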
# TRPC4/MOR mod: tests whether TRPC6 modulators also affect mouse TRPC4; 2,400 compounds, 69% hits; shares compounds with TRPC6 inh; HEK293 TRPC4/mu-opioid, membrane potential fluorescence; percent change from control (negative = decrease, positive = increase), % at 10 µM;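 active = membrane potential signal moved up or down beyond 5 SD of buffer control wells, in both duplicate plates, actives on both sides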;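 note: plate controls were assay buffer wells for no effect and DAMGO maximal-effect wells for full effect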
# TRPC4/MOR inh 2: second selectivity test of TRPC6 modulators against mouse TRPC4; AID 488928; shares compounds with TRPC6 inh; 2,400 compounds, 55% hits; inhibition, % at 10 µM; HEK293 TRPC4/mu-opioid, membrane potential dye fluorescence; stimulated with maximal-effect DAMGO;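 active = drop in membrane potential signal beyond 5 SD of the control wells in both duplicate plates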;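 note: TRPC4 counter screen for TRPC6 hits run under conditions tuned for TRPC6 not TRPC4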
# TRPC6 block conf: confirmation of mouse TRPC6 inhibitors; shares compounds with TRPC6 inh; 3,300 compounds, 43% hits; inhibition, % at 10 µM; HEK293-TRPC6, membrane potential dye, ACh-evoked depolarization;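 active = fluorescence ratio falls more than 5 SD below the full-stimulation control mean, in both duplicate runs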;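 note: integrated fluorescence ratio of peak minus minimum over baseline after agonist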
# TRPC6 act confirm: mouse TRPC6 activator confirmation. shares compounds with TRPC6 inh. HEK293-TRPC6 membrane potential dye fluorescence, FDSS. activation, % at 10 µM. 2,800 compounds, 11% hits. AID 488961;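 active = ratio signal rise beyond 5 SD above unstimulated control wells' mean, seen in both duplicate runs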;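 note: plate controls were buffer EC0 wells for no effect and acetylcholine ECmax response for full effect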
# Numbers without * were called inactive; i = inactive; nt = no result given.
SMILES,TRPC4 PAM,TRPC4 act,TRPC4 block,Kir21 inh,TRPC6 inh,TRPC6 activator,HEK293 MPD ctr-2,HEK293 MPD ctr 2-2,TRPC4/MOR mod,TRPC4/MOR inh 2,TRPC6 block conf,TRPC6 act confirm,others
CCN(CC)C(=S)NC(=O)c1cc(OC)c(OC)c(OC)c1,i,i,i,1.3,i,i,nt,nt,nt,nt,nt,nt,
O=C(NC1CCCCC1)c1sc(=S)n2c1[nH]c(=O)c1ccccc12,i,i,i,-1.1,i,i,nt,nt,nt,nt,nt,nt,
CCc1ccc2c(c1)C1(NN=C(c3ccc(C)cc3)S1)C(=O)N2 (stereo not drawn),i,i,i,2.7,i,i,nt,nt,nt,nt,nt,nt,
C=CCSc1nc(N)c2c3c(sc2n1)CN(C)CC3,i,i,i,1.2,-6.5*,i,-76%*,i,-20%*,i,i,i,
COc1ccccc1/C=N/OCc1ccc(C#N)cc1,i,i,i,1,i,i,nt,nt,nt,nt,nt,nt,
COc1cccc(Nc2nc(NCC3CCCO3)c3ccccc3n2)c1 (stereo not drawn),i,i,i,-13*,-11*,i,i,i,-22%*,74%*,58%*,i,
O=C(O)C1CC=CCC1C(=O)Nc1ccc2c(c1)CCC2 (stereo not drawn),i,i,i,0.11,i,i,nt,nt,nt,nt,nt,nt,
C#CCN(C)Cc1ccccc1,i,i,i,-0.1,i,i,nt,nt,nt,nt,nt,nt,
O=C(Cc1ccccc1)NNC(=S)NC(=O)c1cccs1,i,i,i,-0.79,i,i,nt,nt,nt,nt,nt,nt,
Cc1cc(-n2cccn2)ccc1CN1CCN(C2CCCC2)C(CCO)C1 (stereo not drawn),i,i,i,-1.4,-9.7*,i,nt,nt,nt,nt,63%*,nt,TRPC4 spec 2=i;TRPC4 spec=8.4%*;HEK293 MPD ctr 2-1=20%*;HEK293 MPD ctr-1=9.2%*
COc1cc2nc(N3CCNCC3)nc(N)c2cc1OC,i,i,i,-0.03,-11*,i,-246%*,92%*,-38%*,53%*,64%*,i,
Cc1ccc(CCC(=O)Nc2ccc(Br)cc2)o1,i,i,i,-0.45,i,i,nt,nt,nt,nt,nt,nt,
